Measurements reported in ChEMBL document CHEMBL4680100, “Revisiting the SAR of the Antischistosomal Aryl Hydantoin (Ro 13-3978)” (J Med Chem, 2016).
In brackets after ≈: the same amount, converted by molar mass.

Experiments:
[1] = test system: L6; assay: Cytotoxicity against rat L6 cells assessed as reduction in cell viability at up to 30 uM; assay type: cell-based
[2] = test system: Schistosoma mansoni; assay: Antischistosomal activity against Schistosoma mansoni infected in NMRI mouse assessed as reduction in total worm burden at 100 mg/kg, po administered as single dose starting on day 49 post-infection and measured at 28 days post treatment relative to control; assay type: functional; parameters: scale not given: the % may be the effect or the level left; settings: time 28 day
Summary of the method: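 S. mansoni-infected NMRI mice treated on day 49 post-infection with a single oral dose, dissolved or suspended in 7% v/v Tween 80, 3% v/v ethanol (10 mL/kg), five mice per group. Sacrificed and dissected 28 d post-treatment; worms counted to give total worm burden reduction versus untreated controls. Kruskal–Wallis test on medians, treatment versus control.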

[3] = target: T1, Androgen receptor (Homo sapiens, UniProt P10275)
T1 sequence (P10275 whole entry): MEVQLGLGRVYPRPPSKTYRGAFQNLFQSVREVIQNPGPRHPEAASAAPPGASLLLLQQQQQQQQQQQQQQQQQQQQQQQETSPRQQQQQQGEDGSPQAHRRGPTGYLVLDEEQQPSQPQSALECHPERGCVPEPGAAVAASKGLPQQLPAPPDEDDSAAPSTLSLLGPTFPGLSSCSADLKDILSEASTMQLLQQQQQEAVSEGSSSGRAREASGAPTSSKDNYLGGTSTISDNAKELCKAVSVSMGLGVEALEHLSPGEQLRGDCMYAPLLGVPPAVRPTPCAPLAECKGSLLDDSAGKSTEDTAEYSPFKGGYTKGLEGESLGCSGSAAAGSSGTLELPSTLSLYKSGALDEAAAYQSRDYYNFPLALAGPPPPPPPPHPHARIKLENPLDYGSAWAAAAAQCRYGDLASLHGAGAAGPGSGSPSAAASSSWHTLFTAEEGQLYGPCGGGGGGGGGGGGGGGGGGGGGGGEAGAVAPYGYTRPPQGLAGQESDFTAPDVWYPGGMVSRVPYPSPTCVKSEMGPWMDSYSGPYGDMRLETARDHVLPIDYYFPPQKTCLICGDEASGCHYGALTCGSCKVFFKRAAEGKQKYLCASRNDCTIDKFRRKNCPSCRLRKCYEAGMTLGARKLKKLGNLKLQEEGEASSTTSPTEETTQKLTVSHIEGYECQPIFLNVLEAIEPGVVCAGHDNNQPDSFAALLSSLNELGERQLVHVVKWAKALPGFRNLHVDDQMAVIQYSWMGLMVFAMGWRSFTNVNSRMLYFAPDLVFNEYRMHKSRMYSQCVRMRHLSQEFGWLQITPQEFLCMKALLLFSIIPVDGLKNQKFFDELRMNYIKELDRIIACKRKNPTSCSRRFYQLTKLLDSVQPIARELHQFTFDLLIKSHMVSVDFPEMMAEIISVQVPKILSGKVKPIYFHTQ

[4] = Intrinsic clearance in human liver microsome in presence of NADPH-regenerating system incubated over 60 mins by LC-MS analysis; settings: microsomes, 1 h
[5] = target: Albumin (Homo sapiens, UniProt P02768); assay: Protein binding in immobilized human serum albumin by HPLC analysis; assay type: ADME; settings: isolated protein
Chain of Albumin (P02768 whole entry): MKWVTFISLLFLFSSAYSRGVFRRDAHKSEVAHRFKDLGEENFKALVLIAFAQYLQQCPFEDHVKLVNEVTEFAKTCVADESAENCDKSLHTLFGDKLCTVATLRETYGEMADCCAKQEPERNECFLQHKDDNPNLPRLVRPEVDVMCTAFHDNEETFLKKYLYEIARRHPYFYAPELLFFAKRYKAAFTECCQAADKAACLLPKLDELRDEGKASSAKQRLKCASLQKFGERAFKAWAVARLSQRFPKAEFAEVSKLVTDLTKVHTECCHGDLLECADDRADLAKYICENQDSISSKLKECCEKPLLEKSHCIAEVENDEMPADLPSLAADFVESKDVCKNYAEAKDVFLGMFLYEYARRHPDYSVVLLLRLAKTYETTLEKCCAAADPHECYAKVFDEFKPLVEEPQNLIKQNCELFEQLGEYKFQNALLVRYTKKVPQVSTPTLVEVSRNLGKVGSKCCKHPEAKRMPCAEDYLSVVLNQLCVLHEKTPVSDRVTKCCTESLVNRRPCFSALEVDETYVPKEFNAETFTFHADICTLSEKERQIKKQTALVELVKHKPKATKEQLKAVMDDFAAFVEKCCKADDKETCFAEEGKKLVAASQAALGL
Summary of the method: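 Binding estimated from gradient HPLC retention on a human albumin column, correlated against standard compounds of known protein binding.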

[6] = Octanol/water partition coefficient, logD of the compound at pH 7.4 by HPLC analysis
[7] = Kinetic solubility of compound at pH 6.5 phosphate buffer by nephelometry; assay type: physicochemical; settings: read-out: Kinetic_solubility
[8] = Intrinsic clearance in mouse liver microsome in presence of NADPH-regenerating system incubated over 60 mins by LC-MS analysis; settings: microsomes, 1 h
[9] = Kinetic solubility of the compound in 0.01 M HCl at pH 2 by nephelometry; assay type: physicochemical; settings: read-out: Kinetic_solubility
[10] = Cmax in male Swiss mouse at 100 mg/kg, po administered via gavage measured upto 48 hrs postdose by LC-MS analysis; assay type: ADME, organism-based; parameters: route oral, dose 100 mg/kg, time <=48; settings: in vivo
Summary of the method: (§1)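 Nonfasted male Swiss outbred mice (25–33 g, 7 per compound, fed ad libitum) were gavaged once at 10 mL/kg. Vehicle was 7% v/v Tween 80, 3% v/v ethanol in water, dosed within 1 h of preparation. Blood was drawn 0.25–48 h postdose (n = 2 per time point) into heparin with stabilizer, and plasma was quantified by LCMS. Noncompartmental analysis.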

[11] = Tmax in male Swiss mouse at 100 mg/kg, po administered via gavage measured upto 48 hrs postdose by LC-MS analysis; assay type: ADME, organism-based; settings: in vivo; summary of the method: as §1
[12] = AUC (0 to last) in male Swiss mouse at 100 mg/kg, po administered via gavage measured upto 48 hrs postdose by LC-MS analysis; assay type: ADME, organism-based; parameters: route oral, dose 100 mg/kg, time <=48; settings: in vivo

Compound | Activity [1] | Activity [2] | IC50 [3] | CLH [4] | PPB [5] | logD [6] | solubility kinetic [7] | CLH [8] | solubility kinetic [9] | Cmax [10] | Tmax [11] | AUClast [12]
CC1(C)C(=O)N(c2ccc(F)c(C(F)(F)F)c2)C(=O)N1S(C)(=O)=O | Non-Toxic | 19% | 6.3 µM | < 7 µL/min/mg | 66% | 3.8 | 1.6 µg/mL (≈ 4.34 µM) | < 7 µL/min/mg | 1.6 µg/mL (≈ 4.34 µM) |  |  | 
CC1(C)NC(=O)N(c2ccc(C(F)(F)F)nc2)C1=O | Non-Toxic | 0% | > 10 µM | < 7 µL/min/mg | 18.3% | 1.8 | > 100 µg/mL | < 7 µL/min/mg | > 100 µg/mL |  |  | 
CC1(C)NC(=O)N(c2ccc(F)c(C(F)F)c2)C1=O | Non-Toxic | 94% | ≥ 10 µM | < 7 µL/min/mg | 20.4% | 2.2 | > 100 µg/mL | < 7 µL/min/mg | > 100 µg/mL | 112 µM | 3 h | 3190 µM·h
Cc1ccc(N2C(=O)NC(C)(C)C2=O)cc1C(F)(F)F | Non-Toxic | 4.8% | > 10 µM | < 7 µL/min/mg | 64.8% | 2.8 | > 100 µg/mL | 16 µL/min/mg | > 100 µg/mL |  |  | 
CC1(C)NC(=O)N(c2ccnc(C(F)(F)F)c2)C1=O | Non-Toxic | 100% | 4.5 µM | < 7 µL/min/mg | 22.7% | 1.9 | > 100 µg/mL | < 7 µL/min/mg | > 100 µg/mL | 155 µM | 7 h | 6480 µM·h
CC1(C)C(=O)N(c2ccc(F)c(C(F)(F)F)c2)C(=O)N1S(=O)(=O)c1ccccc1 | Non-Toxic | 44% | 4.3 µM | 210 µL/min/mg | 96.1% | 4.6 | < 1.6 µg/mL | 160 µL/min/mg | < 1.6 µg/mL |  |  | 
CC1(C)NC(=O)N(c2ccc(Cl)c(C(F)(F)F)c2)C1=O | Non-Toxic | 75% | 1.3 µM | < 7 µL/min/mg | 79.6% | 3 | > 100 µg/mL | < 7 µL/min/mg | > 100 µg/mL |  |  | 
O=C1NC2(CCCC2)C(=O)N1c1ccc(F)c(C(F)(F)F)c1 | Non-Toxic | 61% | 0.99 µM | 33 µL/min/mg | 70.4% | 3.2 | 50 µg/mL (≈ 158 µM) | 93 µL/min/mg | 50 µg/mL (≈ 158 µM) | 15 µM | 1 h | 106 µM·h
CC1(C)NC(=O)N(c2cnccn2)C1=O | Non-Toxic | 42% | > 10 µM | < 7 µL/min/mg | 5.8% | 0.3 | > 100 µg/mL | < 7 µL/min/mg | > 100 µg/mL |  |  | 
CC1(C)NC(=O)N(c2cccnc2)C1=O | Non-Toxic | 38% | 9.6 µM | < 7 µL/min/mg | 6.6% | 0.2 | > 100 µg/mL | < 7 µL/min/mg | > 100 µg/mL |  |  | 
CC1(C)NC(=O)N(c2ccnc3ccccc23)C1=O | Non-Toxic | 17% | 1.3 µM | < 7 µL/min/mg | 16.9% | 1.2 | > 100 µg/mL | < 7 µL/min/mg | > 100 µg/mL |  |  | 
CN1C(=O)N(c2ccc(F)c(C(F)(F)F)c2)C(=O)C1(C)C | Non-Toxic | 93% | 1.3 µM | 16 µL/min/mg | 40.9% | 3.2 | 50 µg/mL (≈ 164 µM) | 65 µL/min/mg | 50 µg/mL (≈ 164 µM) |  | 1 h | 
CC1(C)NC(=O)N(c2cccc(C(F)(F)F)c2)C1=O | Non-Toxic | 80% | 6 µM | < 7 µL/min/mg | 49.3% | 2.5 | > 100 µg/mL | < 7 µL/min/mg | > 100 µg/mL |  |  | 
CC1(C)C(=O)N(c2ccc(F)c(C(F)(F)F)c2)C(=O)N1CCc1ccccc1 | Non-Toxic | 54% | 2.4 µM | > 870 µL/min/mg | 96.2% | 4.6 | 25 µg/mL (≈ 63.4 µM) | 740 µL/min/mg | 12.5 µg/mL (≈ 31.7 µM) |  |  | 
CC1(C)NC(=O)N(c2ccc(F)c(C#N)c2)C1=O | Non-Toxic | 10% | 3.7 µM | < 7 µL/min/mg | 14.6% | 1.7 | > 100 µg/mL | < 7 µL/min/mg | > 100 µg/mL |  |  | 
